Assay outcomes deposited in PubChem by several laboratories.
MEKK2 mut-MEK5: MEK5 binding signal on mutant MEKK2 PB1, primary screen, biochemical, multiplex bead flow cytometry, Alexa488-MEK5 | Alexa488-MEK5 binding to MEKK2 mutant | percent response, % at 10 µM | actives 0.35% (n = 290,000); in the data active means percent response above about 24%, passing the limit was not always enough
WT yeast gro inh: growth inhibition of WT strain, primary screen, mitochondrial fusion inhibitor project, WT and mutant strains, chemical genetic; mitochondrial fusion phenotypic screen; inhibition, % at 10 µM; actives 2.1% (n = 190,000); in the data active means inhibition above about 58%; tested in S. cerevisiae
ABCG2 block: ABCG2 efflux pump inhibitors, primary screen, multiplex with ABCB1, IgMXP3 cells, flow cytometry; Broad substrate specificity ATP-binding cassette transporter ABCG2 (Homo sapiens), Q9UNQ0; JC-1 efflux; inhibition, % at 6.6 µM; actives 0.1% (n = 190,000);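 active means inhibition above 80%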
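System: two drug-resistant human cell lines, ABCG2 and ABCB1; controls: nicardipine high and DMSO low controls; times: 10 min exposure at 25 °C with rotation, no wash; detection: flow cytometry of retained JC-1 fluorescence; read-out basis: percent efflux inhibition, scaled nicardipine 100% to DMSO 0%; doses: one concentration, 6.6 µM final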
MEKK2 WT-MEK5: modulators of MEK5 binding to wildtype MEKK2, primary screen, biochemical, multiplex bead flow cytometry, Alexa488-MEK5; Mitogen-activated protein kinase kinase kinase 2 (Homo sapiens), Q9Y2U5; Alexa488-MEK5 binding to MEKK2 WT; actives lie on both sides; binding response (% of control), % at 10 µM; actives 1.1% (n = 290,000); AID 1531, 2009; in the data active means binding response below about 67% or above about 130%
MEKK3 PB1 HTS: modulators of MEKK3-MEK5 PB1 binding, primary screen, biochemical, wildtype MEKK3, multiplex bead flow cytometry, Alexa488-MEK5 | Mitogen-activated protein kinase kinase kinase 3 (Homo sapiens), Q99759 | bead-based flow cytometry, Alexa488-MEK5 binding to MEKK3; actives lie on both sides; 0 = blocked by unlabeled MEK5, 100 = vehicle | binding response (% of control), % at 10 µM | actives 1.4% (n = 290,000) | AID 1529, 2009;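 active means binding response more than 3 SD above or below the average of its plate-row segment, actives on both sides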;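 further: Alexa488 bead fluorescence after subtracting the streptavidin-only scavenger bead signal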
ABCB1 block: ABCB1 efflux pump inhibitors, primary screen, cell-based, multiplex, flow cytometry, ABCG2 counter-screen | ATP-dependent translocase ABCB1 (Homo sapiens), P08183 | CCRF-Adr cells, JC-1 efflux | inhibition, % at 6.6 µM | actives 0.067% (n = 190,000); in the data active means inhibition above about 40%;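 further: higher value means more JC-1 retained so stronger ABCB1 efflux block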
Target sequence (P08183 whole entry, looked up): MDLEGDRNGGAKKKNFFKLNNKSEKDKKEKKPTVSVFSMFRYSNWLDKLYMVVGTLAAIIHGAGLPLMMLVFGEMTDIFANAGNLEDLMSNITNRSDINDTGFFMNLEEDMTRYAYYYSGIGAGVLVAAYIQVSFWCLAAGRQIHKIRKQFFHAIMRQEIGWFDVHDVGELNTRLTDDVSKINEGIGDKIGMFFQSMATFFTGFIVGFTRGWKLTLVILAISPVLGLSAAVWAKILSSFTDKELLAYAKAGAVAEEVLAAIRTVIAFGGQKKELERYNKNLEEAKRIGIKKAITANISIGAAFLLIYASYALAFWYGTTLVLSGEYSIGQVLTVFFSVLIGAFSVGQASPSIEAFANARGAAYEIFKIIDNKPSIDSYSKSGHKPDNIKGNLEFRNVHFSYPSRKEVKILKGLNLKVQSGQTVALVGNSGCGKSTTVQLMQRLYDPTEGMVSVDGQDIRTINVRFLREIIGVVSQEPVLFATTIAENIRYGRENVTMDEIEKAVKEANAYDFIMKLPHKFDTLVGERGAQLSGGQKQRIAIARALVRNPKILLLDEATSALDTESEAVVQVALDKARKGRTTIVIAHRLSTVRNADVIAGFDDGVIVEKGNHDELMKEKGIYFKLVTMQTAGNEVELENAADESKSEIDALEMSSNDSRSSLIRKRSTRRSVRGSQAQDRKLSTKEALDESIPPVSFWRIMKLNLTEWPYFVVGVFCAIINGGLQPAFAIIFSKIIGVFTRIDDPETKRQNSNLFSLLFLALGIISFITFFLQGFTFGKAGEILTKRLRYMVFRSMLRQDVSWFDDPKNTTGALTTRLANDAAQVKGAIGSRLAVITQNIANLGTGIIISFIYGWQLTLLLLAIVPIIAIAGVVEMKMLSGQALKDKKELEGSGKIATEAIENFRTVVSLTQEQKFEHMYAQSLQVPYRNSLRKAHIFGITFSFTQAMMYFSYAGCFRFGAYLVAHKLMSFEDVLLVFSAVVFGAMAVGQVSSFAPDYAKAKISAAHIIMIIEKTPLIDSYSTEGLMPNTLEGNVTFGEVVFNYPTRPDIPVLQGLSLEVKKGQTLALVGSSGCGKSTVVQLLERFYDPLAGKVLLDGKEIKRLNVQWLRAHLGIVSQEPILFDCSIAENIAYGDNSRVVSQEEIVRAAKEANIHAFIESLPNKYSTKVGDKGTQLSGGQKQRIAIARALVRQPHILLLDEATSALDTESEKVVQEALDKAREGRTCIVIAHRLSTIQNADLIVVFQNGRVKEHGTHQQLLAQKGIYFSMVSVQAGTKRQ
MEKK2wt confirm: modulators of MEK5 binding to wildtype MEKK2, confirmation, biochemical, single concentration, multiplex bead flow cytometry | Alexa488-MEK5 binding to MEKK2 WT; actives lie on both sides | binding response (% of control), % at 10 µM | actives 2.4% (n = 5,900) | shares compounds with MEKK3 PB1 HTS; in the data active means binding response below about 16% or above about 210%; inactive means in between
MEKK2mut confirm: mutant MEKK2 PB1-MEK5 binding signal retest – biochemical, single concentration, multiplex bead flow cytometry, confirmation. Alexa488-MEK5 binding to MEKK2 mutant. shares compounds with MEKK3 PB1 HTS. actives 2% (n = 5,900). percent response, % at 10 µM; in the data active means percent response mostly above about 71%, no sharp cut-off; inactive means mostly below about 38%;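 further: higher means compound restores mutant binding toward wildtype level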
MEKK3 confirm: MEKK3 wild-type PB1 binding to MEK5, inhibitors, confirmation, biochemical, bead multiplex flow cytometry, single concentration, wildtype | Alexa488-MEK5 binding to MEKK3; active compounds read low | AID 1894, 2009 | actives 1.8% (n = 5,900) | binding response (% of control), % at 10 µM | shares compounds with MEKK3 PB1 HTS;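 active means binding response below 72% of control, or above a set upper limit, though filed actives all read lower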;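 further: lower values mean stronger disruption of MEK5 binding to MEKK3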
Numbers stand for hits; - = inactive; . = not tested or not shown; [ ] = remark or other dose. Shown are actives, neighbours in structure and some others; about 3.5% of the full set was active somewhere.

SMILES	MEKK2 mut-MEK5	WT yeast gro inh	ABCG2 block	MEKK2 WT-MEK5	MEKK3 PB1 HTS	ABCB1 block	MEKK2wt confirm	MEKK2mut confirm	MEKK3 confirm
COC(=O)c1ccc(C(=O)N=c2sccn2C)cc1	-	.	.	-	-	.	.	.	.
Cc1ccccc1-n1c(SCc2c(C)noc2C)nnc1-c1cccnc1	30	-	-	28[inhibitor]	-	-	-	-	-
O=C(COc1ccc(Br)cc1)Nc1ccccc1C(=O)N1CCOCC1	-	.	.	-	-	.	.	.	.
COc1cc(/C=N/NC(=O)c2nc(-c3ccccc3)n(-c3ccccc3)n2)ccc1O	-	-	-	-	-	-	.	.	.
O=C(NC1CCCCC1)C(c1cccnc1)N(C(=O)c1csnn1)C1CCCC1 (stereo not drawn)	-	-	-	-	-	-	.	.	.
CCSc1nnc(-c2ccncc2)o1	-	-	-	-	-	-	.	.	.
Cc1ccccc1C(=O)OCc1nnc(-c2ccc(Cl)cc2)o1	-	-	-	-	146	-	-	-	-
O=C(OCc1nnc(-c2ccc(Cl)cc2)o1)c1ccncc1	-	-	-	-	-	-	.	.	.
O=C(/C=C/c1ccccc1)NC(NC(=S)Nc1cccc(O)c1)C(Cl)(Cl)Cl (stereo not drawn)	-	-	-	139.0	-	-	-	-	-
CCCCc1ccc(-c2nc(N)n[nH]2)cc1	-	-	-	2.0[inhibitor]	1.0[inhibitor]	-	-	-	-
Cc1ccc(-n2c(O)cnc2Nc2nc(C)cc(C)n2)cc1	.	-	-	.	.	-	.	.	.
CC1C(=O)C(C)C(c2cccs2)NC1c1cccs1 (stereo not drawn)	-	-	-	-	127	-	-	-	-
CN(C)c1ccc(-c2nnc(-c3ccccc3F)o2)cc1	26	.	.	-	-	.	-	-	-
CCCCN1CNC(=S)N(Cc2ccccc2)C1	-	-	-	-	130	-	-	-	-
CCn1c(SCC(=O)N/N=C/c2ccc(O)c(OC)c2)nc2ccccc21	-	-	-	-	163.0	-	-	-	-
CC(C)C(OC(=O)CN1C(=O)c2ccccc2C1=O)C(=O)NC1CCCC1 (stereo not drawn)	-	.	.	-	-	.	.	.	.
Cc1cc(C)c(S(=O)(=O)c2ccccc2C(=O)O)c(C)c1	-	-	-	-	126	-	-	-	-
COc1ccc(OCc2n(CC(=O)OC3CC(C)CCC3C(C)C)c3ccccc3[n+]2C)cc1 (stereo not drawn)	-	.	.	162.0	-	.	-	-	-
O=C(COc1ccc(S(=O)(=O)N2CCCC2)cc1)NCc1ccccn1	-	.	.	-	-	.	.	.	.
Cc1cnc(NC(=O)CSc2nc3ccccc3s2)s1	-	-	-	-	-	-	.	.	.
O=C(NN1C(=O)c2cc(Br)ccc2NC1c1cc(Br)cc(Br)c1O)c1ccncc1 (stereo not drawn)	-	-	-	-	133	-	-	-	-
Nc1nc(SCC(=O)NCCc2ccccc2)[nH]c(=O)c1-c1ccccc1	-	-	-	-	-	-	.	.	.
CC(Sc1nc(-c2ccccc2)cc(C(F)(F)F)n1)C(=O)N1CCC(C(N)=O)CC1 (stereo not drawn)	-	-	-	-	75[inhibitor]	-	-	-	-
O=C1CC(c2ccc(Cl)cc2)CC(O)=C1C=NCc1ccc(Cl)c(Cl)c1 (stereo not drawn)	-	-	-	-	-	-	.	.	.
CN1CCN(CC(O)COc2ccc(C34CC5CC(CC(C5)C3)C4)cc2)CC1 (stereo not drawn)	56.0	96.8	-	235.0	-	-	-	81.0	-
SMILES	MEKK2 mut-MEK5	WT yeast gro inh	ABCG2 block	MEKK2 WT-MEK5	MEKK3 PB1 HTS	ABCB1 block	MEKK2wt confirm	MEKK2mut confirm	MEKK3 confirm
NCCc1c(-c2ccccc2)n(-c2ccccc2)c2ccccc12	62.0	87.0	-	197.0	-	-	-	-	-
COc1ccccc1NS(=O)(=O)c1cc([N+](=O)[O-])ccc1N/N=C/c1c(C)[nH]c2ccccc12	67	-	-	.	-	-	-	-	-
COc1ccc(Cl)cc1NC(=S)NCCc1c[nH]c2ccccc12	-	-	-	-	-	-	.	.	.
Cc1cccc(N2CCN(Cc3nc(-c4ccccc4Cl)oc3C)CC2)n1	-	-	-	-	-	-	.	.	.
NCCSc1c(-c2ccccc2)[nH]c2ccccc12	25	-	-	146	-	-	-	-	-
CCOc1ccc(N(CC(=O)N2CCN(Cc3ccccc3)CC2)S(C)(=O)=O)cc1	-	.	.	-	-	.	.	.	.
COc1ccc(NC(=O)CN2CCC(C(=O)c3ccc(F)cc3)CC2)c(OC)c1	-	.	.	-	-	.	.	.	.
Fc1cccc(NC(=S)NNc2ccccc2)c1	-	.	.	-	-	.	.	.	.
CCc1ccc2[nH]c(=O)c(CN(Cc3ccccc3)C(=O)Nc3ccccc3OC)cc2c1	-	-	-	-	-	-	.	.	.
COc1ccc(NC(=O)CC2C(=O)N(c3ccccc3)C(=O)N2CCc2cccs2)cc1 (stereo not drawn)	-	-	-	-	149.0	-	-	-	-
Cc1ccc(-c2csc(N3CCN(c4cc5c(cc4Cl)nc(C)n5CCN4CCCCC4)CC3)n2)cc1	46	.	.	148	-	.	-	-	-
C=CCNc1oc(-c2cccs2)nc1C#N	-	-	-	-	-	-	.	.	.
CC(C)CNC(=O)C1CC(=O)OC12CCCCC2 (stereo not drawn)	-	-	-	-	-	-	.	.	.
